Test results taken from ChEMBL document CHEMBL1125736, “N-[(omega-amino-1-hydroxyalkyl)phenyl]methanesulfonamide derivatives with class III antiarrhythmic activity” (1991).

Legend:
[1] = species on record: Oryctolagus cuniculus; assay: Tested for conduction time measured at a pacing rate of 3 Hz in vitro with rabbit heart tissue preparations.; assay type: functional
How it was run: (§1)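 Isolated rabbit heart tissues, all from one heart, each its own baseline; 2 h equilibration, perfusate changed every 15 min, basal stimulation 2 Hz between measurements. Exposed to 10^-7, 10^-6 and 10^-5 M drug, 15 min each; values reported at 10^-5 M as percent change from baseline. Drug solutions prepared daily in glass-distilled water. Force and rate recorded on polygraph.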

[2] = system: Canis familiaris; assay: Compound was tested in vivo in dogs at a dose of 0.3 mg/kg through intravenous route and number of dogs in which nonsustained ventricular arrhythmias were induced was recorded.(Base line value-2)
[3] = system: Canis familiaris; assay: Conduction time from the atrium to His bundle was tested in dogs at a dose of 1.0 mg/kg through intravenous administration. (baseline value- 73+/-3 ); assay type: functional, Canis lupus familiaris
[4] = system: Canis familiaris; assay: Conduction time for ventricular refractory period of the second premature stimulus was tested in dogs at a dose of 3.0 mg/kg through intravenous administration. (baseline value- 123+/-4); assay type: functional, Canis lupus familiaris, Cardiac ventricle
[5] = system: Canis familiaris; assay: Compound was tested in vivo in dogs at a dose of 1.0 mg/kg through intravenous route and number of dogs in which ventricular fibrillation was induced was recorded.(Base line value-1)
[6] = system: Canis familiaris; assay: Conduction time from Q wave to T wave of lead II electrocardiogram corrected for heart rate was tested in dogs at a dose of 0.3 mg/kg through intravenous administration. (baseline value- 352+/-7); assay type: functional, Canis lupus familiaris
[7] = system: Canis familiaris; assay: Compound was tested in vivo in dogs at a dose of 3.0 mg/kg through intravenous route and number of dogs in which nonsustained ventricular arrhythmias were induced was recorded.(Base line value-2)
[8] = system: Canis familiaris; assay: Conduction time from the His bundle to the onset of ventricular depolarizations was tested in dogs at a dose of 0.1 mg/kg through intravenous administration. (baseline value- 17+/-1 ); assay type: functional, Canis lupus familiaris, Cardiac ventricle
[9] = system: Canis familiaris; assay: Conduction time from the His bundle to the onset of ventricular depolarizations was tested in dogs at a dose of 1.0 mg/kg through intravenous administration. (baseline value- 17+/-1 ); assay type: functional, Canis lupus familiaris, Cardiac ventricle
[10] = species on record: Oryctolagus cuniculus; assay: Tested for force of contraction measured in mg at a pacing rate of 2 Hz in vitro with rabbit heart tissue preparations.; assay type: functional; how it was run: as §1
[11] = system: Canis familiaris; assay: Compound was tested in vivo in dogs at a dose of 0.1 mg/kg through intravenous route and number of dogs in which sustained ventricular arrhythmias were induced was recorded.(Base line value-1)
[12] = system: Canis familiaris; assay: Compound was tested in vivo in dogs at a dose of 3.0 mg/kg through intravenous route and number of dogs in which sustained ventricular arrhythmias were induced was recorded.(Base line value-1)
[13] = system: Canis familiaris; assay: Conduction time from Q wave to T wave of lead II electrocardiogram corrected for heart rate was tested in dogs at a dose of 0.1 mg/kg through intravenous administration. (baseline value- 352+/-7); assay type: functional, Canis lupus familiaris
[14] = system: Canis familiaris; assay: Compound was tested in vivo in dogs at a dose of 0.3 mg/kg through intravenous route and number of dogs in which ventricular fibrillation was induced was recorded.(Base line value-1)
[15] = system: Canis familiaris; assay: Compound was tested in vivo in dogs at a dose of 0.1 mg/kg through intravenous route and number of dogs in which ventricular arrhythmias were not indicible was recorded.(Base line value-2)
[16] = species on record: Oryctolagus cuniculus; assay: Tested for conduction time measured at a pacing rate of 1 Hz in vitro with rabbit heart tissue preparations.; assay type: functional; how it was run: as §1
[17] = system: Canis familiaris; assay: Conduction time from the His bundle to the onset of ventricular depolarizations was tested in dogs at a dose of 0.3 mg/kg through intravenous administration. (baseline value- 17+/-1 ); assay type: functional, Canis lupus familiaris, Cardiac ventricle
[18] = system: Canis familiaris; assay: Conduction time from the atrium to His bundle was tested in dogs at a dose of 0.1 mg/kg through intravenous administration. (baseline value- 73+/-3 ); assay type: functional, Canis lupus familiaris
[19] = system: Canis familiaris; assay: Conduction time for ventricular refractory period of the second premature stimulus was tested in dogs at a dose of 1.0 mg/kg through intravenous administration. (baseline value- 123+/-4); assay type: functional, Canis lupus familiaris, Cardiac ventricle
[20] = species on record: Oryctolagus cuniculus; assay: Tested for rate automaticity measured in beats per minute from unpaced right atria of rabbit heart.; assay type: functional; how it was run: as §1
[21] = system: Canis familiaris; assay: Conduction time for ventricular refractory period of the first premature stimulus was tested in dogs at a dose of 1.0 mg/kg through intravenous administration. (baseline value- 137+/-4); assay type: functional, Canis lupus familiaris, Cardiac ventricle
[22] = system: Canis familiaris; assay: Compound was tested in vivo in dogs at a dose of 0.3 mg/kg through intravenous route and number of dogs in which sustained ventricular arrhythmias were induced was recorded.(Base line value-1)
[23] = system: Canis familiaris; assay: Compound was tested in vivo in dogs at a dose of 1.0 mg/kg through intravenous route and number of dogs in which sustained ventricular arrhythmias were induced was recorded.(Base line value-1)
[24] = system: Canis familiaris; assay: Conduction time from the His bundle to the onset of ventricular depolarizations was tested in dogs at a dose of 3.0 mg/kg through intravenous administration. (baseline value- 17+/-1 ); assay type: functional, Canis lupus familiaris, Cardiac ventricle
[25] = system: Canis familiaris; assay: Conduction time for ventricular refractory period of the first premature stimulus was tested in dogs at a dose of 3.0 mg/kg through intravenous administration. (baseline value- 137+/-4); assay type: functional, Canis lupus familiaris, Cardiac ventricle
[26] = system: Canis familiaris; assay: Compound was tested in vivo in dogs at a dose of 3.0 mg/kg through intravenous route and number of dogs in which ventricular fibrillation was induced was recorded.(Base line value-1)
[27] = system: Canis familiaris; assay: Conduction time for ventricular refractory period of the second premature stimulus was tested in dogs at a dose of 0.3 mg/kg through intravenous administration. (baseline value- 123+/-4); assay type: functional, Canis lupus familiaris, Cardiac ventricle
[28] = system: Canis familiaris; assay: Compound was tested in vivo in dogs at a dose of 0.1 mg/kg through intravenous route and number of dogs in which nonsustained ventricular arrhythmias were induced was recorded.(Base line value-2)
[29] = system: Canis familiaris; assay: Conduction time from the atrium to His bundle was tested in dogs at a dose of 0.3 mg/kg through intravenous administration. (baseline value- 73+/-3 ); assay type: functional, Canis lupus familiaris
[30] = species on record: Oryctolagus cuniculus; assay: Tested for effective refractory period measured at a pacing rate of 3 Hz in vitro with rabbit heart tissue preparations.; assay type: functional; parameters: unit: %; how it was run: as §1
[31] = system: Canis familiaris; assay: Conduction time for ventricular refractory period of the second premature stimulus was tested in dogs at a dose of 0.1 mg/kg through intravenous administration. (baseline value- 123+/-4); assay type: functional, Canis lupus familiaris, Cardiac ventricle
[32] = system: Canis familiaris; assay: Conduction time from Q wave to T wave of lead II electrocardiogram corrected for heart rate was tested in dogs at a dose of 3.0 mg/kg through intravenous administration. (baseline value- 352+/-7); assay type: functional, Canis lupus familiaris
[33] = system: Canis familiaris; assay: Compound was tested in vivo in dogs at a dose of 3.0 mg/kg through intravenous route and number of dogs in which ventricular arrhythmias were not indicible was recorded.(Base line value-2)
[34] = system: Canis familiaris; assay: Conduction time from the atrium to His bundle was tested in dogs at a dose of 3.0 mg/kg through intravenous administration. (baseline value 73+/-3 ); assay type: functional, Canis lupus familiaris
[35] = system: Canis familiaris; assay: Compound was tested in vivo in dogs at a dose of 1.0 mg/kg through intravenous route and number of dogs in which ventricular arrhythmias were not indicible was recorded.(Base line value-2)
[36] = species on record: Oryctolagus cuniculus; assay: Tested for effective refractory period measured at a pacing rate of 1 Hz in vitro with rabbit heart tissue preparations.; assay type: functional; how it was run: as §1
[37] = system: Canis familiaris; assay: Conduction time from Q wave to T wave of lead II electrocardiogram corrected for heart rate was tested in dogs at a dose of 1.0 mg/kg through intravenous administration. (baseline value- 352+/-7); assay type: functional, Canis lupus familiaris
[38] = system: Canis familiaris; assay: Conduction time for ventricular refractory period of the first premature stimulus was tested in dogs at a dose of 0.1 mg/kg through intravenous administration. (baseline value- 137+/-4); assay type: functional, Canis lupus familiaris, Cardiac ventricle
[39] = system: Canis familiaris; assay: Compound was tested in vivo in dogs at a dose of 0.1 mg/kg through intravenous route and number of dogs in which ventricular fibrillation was induced was recorded.(Base line value-1)
[40] = system: Canis familiaris; assay: Compound was tested in vivo in dogs at a dose of 1.0 mg/kg through intravenous route and number of dogs in which nonsustained ventricular arrhythmias were induced was recorded.(Base line value-2)
[41] = system: Canis familiaris; assay: Compound was tested in vivo in dogs at a dose of 0.3 mg/kg through intravenous route and number of dogs in which ventricular arrhythmias were not indicible was recorded.(Base line value-2)
[42] = system: Canis familiaris; assay: Conduction time for ventricular refractory period of the first premature stimulus was tested in dogs at a dose of 0.3 mg/kg through intravenous administration. (baseline value- 137+/-4); assay type: functional, Canis lupus familiaris, Cardiac ventricle

With `CCCCN(CCCC)CCCC(O)c1ccc(NS(C)(=O)=O)cc1` (configuration not stated) the CT3 [1] was 5.2, the number of animals [2] was 4 animals and the Time [3] was 64 ms. For the same compound, the Time [4] was 115 ms, the number of animals [5] was 1 animals and the Time [6] was 358 ms. It also gave a number of animals [7] of 1 animals, a Time [8] of 13 ms and a Time [9] of 15 ms. The FOC [10] was 0, the number of animals [11] was 1 animals and the number of animals [12] was 2 animals. For the same compound, the Time [13] was 370 ms, the number of animals [14] was 0 animals and the number of animals [15] was 1 animals. The CT1 [16] was -8.5, the Time [17] was 15 ms and the Time [18] was 71 ms. It also gave a Time [19] of 120 ms, a Rate [20] of -20.3 and a Time [21] of 145 ms. The number of animals [22] was 0 animals, the number of animals [23] was 0 animals and the Time [24] was 13 ms. It also gave a Time [25] of 145 ms, a number of animals [26] of 0 animals and a Time [27] of 127 ms. It also gave a number of animals [28] of 2 animals, a Time [29] of 66 ms and an ERP3 [30] of 10.4. The Time [31] was 128 ms, the Time [32] was 367 ms and the number of animals [33] was 0 animals. It also gave a Time [34] of 64 ms, a number of animals [35] of 2 animals and an ERP1 [36] of 9.5. For the same compound, the Time [37] was 361 ms, the Time [38] was 145 ms and the number of animals [39] was 0 animals. It also gave a number of animals [40] of 3 animals, a number of animals [41] of 2 animals and a Time [42] of 147 ms.
